Laboratory results from ChEMBL document CHEMBL4304743, “Discovery of ( E)- N1-(3-Fluorophenyl)- N3-(3-(2-(pyridin-2-yl)vinyl)-1 H-indazol-6-yl)malonamide (CHMFL-KIT-033) as a Novel c-KIT T670I Mutant Selective Kinase Inhibitor for Gastrointestinal Stromal Tumors (GISTs)” (J Med Chem, 2019).
Calls of active or inactive are those of the source. The calls are words filed in the database; no cut-off is given here.

Experiments:
[1] = molecular target: Mast/stem cell growth factor receptor Kit (Homo sapiens, UniProt P10721, T670I); test: Inhibition of TEL fused wild type c-KIT T670I mutant (unknown origin) transfected in mouse BaF3 cells assessed as reduction in phosphorylation at Y719 residue after 2 hrs by Western blot analysis; assay type: cell-based
[2] = molecular target: Serine/threonine-protein kinase 25 (Homo sapiens, UniProt O00506); test: Inhibition of wild-type human partial length STK25 (V14 to H295 residues) expressed in bacterial expression system after 1 hr by Z-LYTE assay
[3] = AUC (0 to t) in mouse at 10 mg/kg, po measured after 5 to 720 mins by LC-tandem mass spectrometry analysis; assay type: ADME, organism-based; conditions: in vivo
How it was run: (§1)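 Mice dosed 1 mg/kg i.v. or 10 mg/kg p.o.; plasma drug levels by LC-MS/MS, parameters by noncompartmental analysis; values not from triplicate testing.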

[4] = species: Homo sapiens; test: Induction of apoptosis in human GIST5R cells harboring c-KIT 560 to 578 deletion/T670I double mutant assessed as increase in cleaved PARP level after 24 hrs by Western blot analysis; assay type: functional, cell-based
How it was run: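 GIST cells grown in DMEM with 10% FBS, treated 24 h with serially diluted compound; apoptosis read by Western blot for PARP, with GAPDH as loading control.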

[5] = Apparent clearance in mouse at 1 mg/kg, iv measured after 2 to 720 mins by LC-tandem mass spectrometry analysis; assay type: ADME, organism-based; conditions: in vivo, read-out: CL(app) (converted); how it was run: as §1
[6] = test system: GISTT1; test: Induction of cell cycle arrest in human GISTT1 cells harboring c-KIT 560 to 578 deletion mutant after 24 hrs; assay type: functional, cell-based
[7] = molecular target: Platelet-derived growth factor receptor alpha (Homo sapiens, UniProt P16234); test: Inhibition of wild-type human partial length PDGFRA (V575 to D1002 residues) expressed in mammalian expression system after 1 hr by Z-LYTE assay
[8] = molecular target: Casein kinase I isoform alpha (Homo sapiens, UniProt P48729); test: Inhibition of wild-type human partial length CSNK1A1 (M1 to L301 residues) expressed in mammalian expression system after 1 hr by Z-LYTE assay
[9] = test system: Mast/stem cell growth factor receptor Kit (Homo sapiens), P10721 [V559D,T670I]; test: Inhibition of TEL fused c-KIT T670I/V559D double mutant (unknown origin) transfected in mouse BAF3 cells assessed as growth inhibition after 72 hrs by CCK8 assay; assay type: cell-based
How it was run: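 Tel-c-KIT-transformed BaF3 lines (IL-3 independent) kept in RPMI 1640 with 10% FBS, 2% L-glutamine and pen/strep. Cells at 1.5 to 5 × 10^4 cells/mL mixed with graded compound and incubated 72 h at 37 °C, 5% CO2. Viability by CCK-8 absorbance at 450 nm, normalized to DMSO. GI50 from dose–response fit.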

[10] = species: Homo sapiens; test: Selectivity ratio, ratio of IC50 for wild-type His-tagged c-KIT (unknown origin) expressed in baculovirus infected sf9 cells to IC50 for His-tagged c-KIT T670I mutant (544 to 935 residues) (unknown origin) expressed in baculovirus infected sf9 cells
How it was run: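 Purified protein: His-tagged c-KIT wt or T670I, residues 544−935, expressed in baculovirus-infected SF9 cells. Purified by Ni-NTA then Superdex-200. Enzyme (wt 20 ng/µL, T670I 15 ng/µL) preincubated with inhibitor 60 min at room temperature. Then ATP/substrate added (50 µM ATP) and run 1 h at 37 °C. ADP-Glo luminescence read-out; IC50 from fitted dose–response curves.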

[11] = molecular target: Mast/stem cell growth factor receptor Kit (Homo sapiens, UniProt P10721); test: Inhibition of wild type TEL fused c-KIT (unknown origin) transfected in mouse BAF3 cells assessed as growth inhibition after 72 hrs by CCK8 assay; assay type: cell-based; conditions: baf3, 72 h
How it was run: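 IL-3 independent BaF3 cells stably expressing tel-c-KIT wt or tel-c-KIT T670I, grown in RPMI 1640 with 10% FBS, 2% L-glutamine, 37 °C, 5% CO2. Suspension cells at 1.5 to 5 × 10^4 cells/mL mixed with serial compound dilutions and incubated 72 h. Viability read by CCK-8 absorbance at 450 nm, normalized to DMSO; GI50 from curve fit. Selectivity is wt GI50 over T670I GI50.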

[12] = Half-life in mouse at 1 mg/kg, iv measured after 2 to 720 mins by LC-tandem mass spectrometry analysis; assay type: ADME, organism-based; conditions: in vivo; how it was run: as §1
[13] = molecular target: Macrophage colony-stimulating factor 1 receptor (Homo sapiens, UniProt P07333); test: Inhibition of wild-type human partial length CSF1R (I564 to S939 residues) expressed in bacterial expression system after 1 hr by Z-LYTE assay
[14] = Apparent clearance in mouse at 10 mg/kg, po measured after 5 to 720 mins by LC-tandem mass spectrometry analysis; assay type: ADME, organism-based; conditions: in vivo, read-out: CL(app) (converted); how it was run: as §1
[15] = molecular target: Serine/threonine-protein kinase PAK 2 (Homo sapiens, UniProt Q13177); test: Inhibition of wild-type human partial length PAK2 (P151 to R525 residues) expressed in bacterial expression system after 1 hr by Z-LYTE assay
[16] = test system: Mus musculus; test: Inhibition of c-KIT phosphorylation at Y719 residue in tumor of human GIST5R cells xenografted in nude mouse at 100 mg/kg, po administered as single dose and measured at 2 hrs; assay type: functional, organism-based
How it was run: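 Female nu/nu mice bearing subcutaneous GIST-5R xenografts (cells in Matrigel, right flank) given one oral gavage dose of 100 mg/kg in HKI suspension (0.5% methocellulose/0.4% Tween80 in ddH2O). Tumors collected over a 2 h time course; p-c-KIT, p-ERK and p-AKT assessed by Western blot; plasma drug levels monitored in parallel.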

[17] = test system: Mast/stem cell growth factor receptor Kit (Homo sapiens), P10721 [UNDEFINED MUTATION]; test: Inhibition of c-KIT 560 to 578 deletion/T670I double mutant in human GISTT1 cells assessed as reduction in ERK phosphorylation at T202/Y204 residue at 0.1 uM to 3 uM after 1 hr by Western blot analysis; assay type: cell-based
How it was run: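 Serial compound dilutions applied for 1 h to GIST-T1, GIST-T1-T670I (CRISPR/Cas9 T670I knock-in, clone confirmed by Sanger sequencing) or GIST-5R cells in DMEM with 10% FBS. Cells then lysed and phospho-proteins detected by standard Western blotting.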

[18] = Half-life in mouse at 10 mg/kg, po measured after 5 to 720 mins by LC-tandem mass spectrometry analysis; assay type: ADME, organism-based; conditions: in vivo; how it was run: as §1
[19] = test system: Mus musculus; test: Inhibition of AKT phosphorylation at […] residue in tumor of human GIST5R cells xenografted in nude mouse at 100 mg/kg, po administered as single dose and measured after 2 hrs; assay type: functional, organism-based
How it was run: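 Female nu/nu mice bearing subcutaneous GIST-5R tumors (cells in Matrigel, right flank) given one oral dose of 100 mg/kg in 0.5% methylcellulose/0.4% Tween80. Tumors collected over a 2 h time course. p-c-KIT, p-ERK and p-AKT measured alongside plasma drug levels.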

Sequence of Casein kinase I isoform alpha (P48729 whole entry, the tested form may be a part, canonical isoform): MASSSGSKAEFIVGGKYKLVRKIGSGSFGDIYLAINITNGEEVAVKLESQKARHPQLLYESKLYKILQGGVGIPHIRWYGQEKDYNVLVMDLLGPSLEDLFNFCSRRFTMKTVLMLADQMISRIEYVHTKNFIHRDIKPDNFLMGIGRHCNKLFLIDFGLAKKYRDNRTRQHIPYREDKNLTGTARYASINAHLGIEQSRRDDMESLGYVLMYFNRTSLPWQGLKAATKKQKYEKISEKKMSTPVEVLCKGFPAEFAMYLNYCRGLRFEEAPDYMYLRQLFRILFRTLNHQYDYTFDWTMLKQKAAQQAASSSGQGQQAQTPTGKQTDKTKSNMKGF
Sequence of Platelet-derived growth factor receptor alpha (P16234 whole entry, the tested form may be a part, canonical isoform): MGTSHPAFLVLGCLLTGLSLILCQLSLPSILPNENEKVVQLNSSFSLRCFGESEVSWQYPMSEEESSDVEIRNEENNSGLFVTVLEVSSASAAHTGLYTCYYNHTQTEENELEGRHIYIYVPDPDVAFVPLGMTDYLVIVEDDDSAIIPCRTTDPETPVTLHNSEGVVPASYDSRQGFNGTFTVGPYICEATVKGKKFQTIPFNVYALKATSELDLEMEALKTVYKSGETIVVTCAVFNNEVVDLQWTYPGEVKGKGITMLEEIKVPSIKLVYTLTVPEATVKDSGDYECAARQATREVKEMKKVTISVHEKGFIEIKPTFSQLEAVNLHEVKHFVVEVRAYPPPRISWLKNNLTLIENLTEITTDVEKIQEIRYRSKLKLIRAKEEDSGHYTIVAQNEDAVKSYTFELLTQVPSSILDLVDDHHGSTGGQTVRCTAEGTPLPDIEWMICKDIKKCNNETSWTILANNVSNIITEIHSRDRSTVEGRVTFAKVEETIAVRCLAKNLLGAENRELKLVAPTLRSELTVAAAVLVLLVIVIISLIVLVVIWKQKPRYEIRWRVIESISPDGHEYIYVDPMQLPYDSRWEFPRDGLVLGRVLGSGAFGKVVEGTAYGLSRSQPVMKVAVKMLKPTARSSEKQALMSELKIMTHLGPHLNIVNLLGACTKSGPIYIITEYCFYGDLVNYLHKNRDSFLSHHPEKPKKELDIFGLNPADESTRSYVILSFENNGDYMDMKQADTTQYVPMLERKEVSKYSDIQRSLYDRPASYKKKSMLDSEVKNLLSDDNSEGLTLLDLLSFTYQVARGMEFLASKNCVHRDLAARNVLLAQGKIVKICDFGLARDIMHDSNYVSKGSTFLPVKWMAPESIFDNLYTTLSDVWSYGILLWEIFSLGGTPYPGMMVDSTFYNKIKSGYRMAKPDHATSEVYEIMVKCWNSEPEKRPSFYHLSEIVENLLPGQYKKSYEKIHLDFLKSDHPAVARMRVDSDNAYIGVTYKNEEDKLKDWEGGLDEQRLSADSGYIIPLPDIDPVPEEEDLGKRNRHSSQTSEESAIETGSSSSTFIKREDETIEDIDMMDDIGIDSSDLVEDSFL
Sequence of Macrophage colony-stimulating factor 1 receptor (P07333 whole entry, the tested form may be a part): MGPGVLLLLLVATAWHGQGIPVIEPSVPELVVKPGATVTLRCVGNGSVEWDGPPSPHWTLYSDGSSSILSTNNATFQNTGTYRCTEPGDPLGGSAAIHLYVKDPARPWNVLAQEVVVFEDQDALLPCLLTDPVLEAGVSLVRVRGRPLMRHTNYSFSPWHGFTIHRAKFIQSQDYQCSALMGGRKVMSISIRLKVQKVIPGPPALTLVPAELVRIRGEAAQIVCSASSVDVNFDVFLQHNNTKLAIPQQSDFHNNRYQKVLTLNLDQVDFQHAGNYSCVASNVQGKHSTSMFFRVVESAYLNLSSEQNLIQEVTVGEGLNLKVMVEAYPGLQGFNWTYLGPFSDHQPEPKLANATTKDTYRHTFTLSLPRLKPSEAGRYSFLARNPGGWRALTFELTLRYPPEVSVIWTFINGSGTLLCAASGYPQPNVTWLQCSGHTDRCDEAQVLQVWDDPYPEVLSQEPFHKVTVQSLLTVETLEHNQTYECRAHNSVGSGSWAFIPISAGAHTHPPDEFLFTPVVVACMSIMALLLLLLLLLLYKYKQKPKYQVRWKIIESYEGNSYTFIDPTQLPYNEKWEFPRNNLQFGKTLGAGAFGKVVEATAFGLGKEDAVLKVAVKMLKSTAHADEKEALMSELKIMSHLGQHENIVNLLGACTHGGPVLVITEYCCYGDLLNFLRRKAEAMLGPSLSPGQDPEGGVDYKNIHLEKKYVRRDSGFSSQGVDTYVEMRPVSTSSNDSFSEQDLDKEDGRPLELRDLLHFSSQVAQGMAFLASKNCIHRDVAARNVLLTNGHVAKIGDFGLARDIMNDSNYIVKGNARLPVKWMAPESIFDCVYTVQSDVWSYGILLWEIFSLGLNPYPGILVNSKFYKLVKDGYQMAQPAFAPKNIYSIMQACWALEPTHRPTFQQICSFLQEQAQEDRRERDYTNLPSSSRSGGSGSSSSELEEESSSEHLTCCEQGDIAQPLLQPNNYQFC
Sequence of Mast/stem cell growth factor receptor Kit (Homo sapiens, UniProt P10721) (P10721 whole entry, the tested form may be a part): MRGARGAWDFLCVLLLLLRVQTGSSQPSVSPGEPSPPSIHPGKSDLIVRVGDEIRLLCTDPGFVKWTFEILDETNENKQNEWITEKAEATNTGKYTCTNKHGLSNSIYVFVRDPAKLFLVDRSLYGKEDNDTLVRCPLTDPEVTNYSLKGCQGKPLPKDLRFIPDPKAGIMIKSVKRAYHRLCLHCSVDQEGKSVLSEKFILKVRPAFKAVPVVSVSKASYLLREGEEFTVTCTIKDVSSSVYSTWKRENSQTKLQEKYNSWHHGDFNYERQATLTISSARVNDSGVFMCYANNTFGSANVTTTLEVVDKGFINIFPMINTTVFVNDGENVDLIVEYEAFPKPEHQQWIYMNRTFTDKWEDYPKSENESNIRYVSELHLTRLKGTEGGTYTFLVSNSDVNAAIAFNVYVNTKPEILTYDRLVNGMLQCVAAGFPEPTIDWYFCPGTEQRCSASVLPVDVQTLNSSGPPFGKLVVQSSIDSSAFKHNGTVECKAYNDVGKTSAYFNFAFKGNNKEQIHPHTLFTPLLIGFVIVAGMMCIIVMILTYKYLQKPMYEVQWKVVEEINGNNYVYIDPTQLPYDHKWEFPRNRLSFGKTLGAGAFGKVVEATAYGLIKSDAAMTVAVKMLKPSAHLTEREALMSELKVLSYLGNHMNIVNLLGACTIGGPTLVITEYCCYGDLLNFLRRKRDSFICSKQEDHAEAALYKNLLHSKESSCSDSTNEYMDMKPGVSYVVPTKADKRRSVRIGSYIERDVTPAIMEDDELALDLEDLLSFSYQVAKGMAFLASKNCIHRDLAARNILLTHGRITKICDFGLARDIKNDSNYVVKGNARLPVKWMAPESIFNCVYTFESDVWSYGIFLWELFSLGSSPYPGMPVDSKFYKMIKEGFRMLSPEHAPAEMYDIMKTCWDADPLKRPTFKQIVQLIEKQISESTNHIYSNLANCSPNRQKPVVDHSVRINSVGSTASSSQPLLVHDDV
Sequence of Mast/stem cell growth factor receptor Kit (Homo sapiens), P10721 [UNDEFINED MUTATION] (P10721 whole entry, looked up, stated change not applied): as the sequence (P10721 whole entry, the tested form may be a part) above
Sequence of Serine/threonine-protein kinase 25 (O00506 whole entry, the tested form may be a part): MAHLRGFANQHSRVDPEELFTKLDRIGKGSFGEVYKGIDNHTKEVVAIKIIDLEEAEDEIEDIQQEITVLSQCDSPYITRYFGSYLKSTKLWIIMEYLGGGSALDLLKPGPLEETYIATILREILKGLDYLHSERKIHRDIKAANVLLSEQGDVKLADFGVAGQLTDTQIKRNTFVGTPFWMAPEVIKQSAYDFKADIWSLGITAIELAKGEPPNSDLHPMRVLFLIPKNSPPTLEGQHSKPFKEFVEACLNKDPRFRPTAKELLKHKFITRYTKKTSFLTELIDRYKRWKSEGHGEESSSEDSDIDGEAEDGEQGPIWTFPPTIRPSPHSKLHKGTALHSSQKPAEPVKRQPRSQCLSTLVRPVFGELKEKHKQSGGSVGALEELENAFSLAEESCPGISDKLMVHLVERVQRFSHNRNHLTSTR
Sequence of Serine/threonine-protein kinase PAK 2 (Q13177 whole entry, the tested form may be a part): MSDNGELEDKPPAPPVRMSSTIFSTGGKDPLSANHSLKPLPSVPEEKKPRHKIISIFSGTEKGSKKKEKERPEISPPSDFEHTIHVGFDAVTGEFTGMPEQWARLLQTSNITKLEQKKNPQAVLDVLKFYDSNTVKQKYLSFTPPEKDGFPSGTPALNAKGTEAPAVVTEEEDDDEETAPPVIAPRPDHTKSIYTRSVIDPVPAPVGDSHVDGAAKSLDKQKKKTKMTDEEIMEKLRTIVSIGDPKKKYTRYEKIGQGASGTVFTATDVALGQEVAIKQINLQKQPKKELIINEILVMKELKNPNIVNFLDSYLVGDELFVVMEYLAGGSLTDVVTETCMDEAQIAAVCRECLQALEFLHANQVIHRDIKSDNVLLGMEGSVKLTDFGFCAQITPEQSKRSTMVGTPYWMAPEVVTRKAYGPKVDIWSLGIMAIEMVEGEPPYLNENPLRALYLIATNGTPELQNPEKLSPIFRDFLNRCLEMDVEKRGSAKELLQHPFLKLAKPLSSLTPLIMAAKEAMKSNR
Sequence of Mast/stem cell growth factor receptor Kit (Homo sapiens), P10721 [V559D,T670I] (P10721 whole entry V559D/T670I, the tested form may be a part): as the sequence (P10721 whole entry, the tested form may be a part) above, with V559D, T670I counted along it

Work on `O=C(CC(=O)Nc1ccc2c(/C=C/c3ccccn3)n[nH]c2c1)Nc1cccc(F)c1` yielded an EC50 [1] of 750 nM, an IC50 [2] of over 10000 nM and an AUC(0-t) [3] of 1470 ng·h/mL. For the same compound, the Activity [4] was “Dose-dependent effect”, the clearance [5] was 18.3 mL/min/kg and the Activity [6] was “Dose-dependent effect”. For the same compound, the IC50 [7] was 7780 nM, the IC50 [8] was over 10000 nM and the GI50 [9] was 122 nM. For the same compound, the Ratio IC50 [10] was 12, the GI50 [11] was 1150 nM and the half-life [12] was 4.9 h. It also gave an IC50 [13] of 14.2 to 14.3 nM, a CL/F [14] of 113 mL/min/kg and an IC50 [15] of over 10000 nM. The inhibition [16] was “Active”, the inhibition [17] was “Active” and the half-life [18] was 1.6 h. For the same compound, the inhibition [19] was “inactive”.
